The MIC is the smallest concentration in the dilution series that meets the test's criterion for growth inhibition. A word on the mortality: it is the percentage killed.

The source made the active and inactive calls.

Assay type in all cases: functional
Assay [1] deals with Pseudomonas aeruginosa. Nature of the assay: Potentiation of minocycline-induced antibacterial activity against multidrug/extremely drug-resistant/colistin-susceptible Pseudomonas aeruginosa isolate 100036 at 4 ug/ml after 18 hrs by checkerboard assay. The method in brief: (§1)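 Checkerboard in Mueller-Hinton broth: antibiotic serially diluted along one axis and adjuvant along the other (10 × 7 matrix). Inoculum from a 0.5 McFarland saline suspension diluted 1:50 in MHB; 18 h at 37 °C, then plate read. MIC is the lowest concentration with no growth. FIC of each agent is its concentration in a no-growth well divided by its MIC alone; FIC index is the sum of both. FIC index ≤0.5 counts as synergy.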

Assay [2] deals with Acinetobacter baumannii. The assay is described as follows: Potentiation of rifampicin-induced antibacterial activity against multidrug-resistant Acinetobacter baumannii AB027 at 4 ug/ml after 18 hrs by checkerboard assay. The method in brief: as §1
Assay [3] deals with Enterococcus faecalis. Nature of the assay: Antibacterial activity against Enterococcus faecalis ATCC 29212 after 18 hrs by microtiter dilution assay. Particulars: ATCC 29212, 18 h. In a few lines: (§2)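 Broth microdilution per CLSI. Overnight culture adjusted to 0.5 McFarland in saline, diluted 1:50 in Mueller-Hinton broth, and added to an equal volume of 2-fold serial compound dilutions in MHB. Incubated 18 h at 37 °C. MIC taken as the lowest concentration with no visible growth.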

For assay [4], the system named is Pseudomonas aeruginosa. Nature of the assay: Potentiation of rifampicin-induced antibacterial activity against multidrug/extremely drug-resistant/colistin-susceptible Pseudomonas aeruginosa isolate P259-96918 assessed as fold reduction in rifampicin MIC at 4 ug/ml after 18 hrs by checkerboard assay relative to control. The method in brief: (§3)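 Checkerboard in Mueller-Hinton broth, 10 × 7 matrix, with the adjuvant held at 4 µg/mL. Inoculum from a 0.5 McFarland suspension diluted 1:50; 18 h at 37 °C. Antibiotic MIC (lowest concentration with no growth) with adjuvant is compared with the antibiotic MIC alone, giving a fold reduction.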

For assay [5], the system named is Pseudomonas aeruginosa. Nature of the assay: Bactericidal activity against Pseudomonas aeruginosa PAO1 at antibacterial MIC after 2 hrs. In a few lines: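 Time-kill with P. aeruginosa PAO1. A 0.5 McFarland suspension was diluted 1:50 in LB broth and exposed to agent in PBS (pH 7.2) at 1/2×, 1×, 2× or 4× MIC at 37 °C for 6 h. Samples at 0, 10, 30, 60, 90, 120, 240 and 360 min were serially diluted in PBS, plated on LB agar, and colonies counted after 20 h at 37 °C.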

Assay [6] has as its system Pseudomonas aeruginosa. The assay is described as follows: Disruption of proton motive force in Pseudomonas aeruginosa PAO1 cytoplasmic membrane assessed as repression of bacterial swimming motility after 20 hrs. In a few lines:
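Swim plates of 0.3% agar with tryptone 5 g/L and NaCl 2.5 g/L, agent mixed into the medium and plates dried 2 h. PAO1 at 1.0 McFarland in 0.85% saline was point-inoculated at the center, and plates incubated 20 h at 37 °C before swim diameter was imaged.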

The test system of assay [7] is Pseudomonas aeruginosa. The assay is described as follows: Antibacterial activity against Pseudomonas aeruginosa ATCC 27853 after 18 hrs by microtiter dilution assay. Particulars: ATCC 27853, 18 h. In a few lines: as §2
For assay [8], the system named is Pseudomonas aeruginosa. The assay is described as follows: Synergistic antibacterial activity against Pseudomonas aeruginosa PAO1 after 18 hrs in presence of erythromycin by checkerboard assay. The note with it: PAO1, 18 h. The method in brief: (§4)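 Checkerboard in MHB: antibiotic diluted along one axis and adjuvant along the other (10 × 7 matrix). Inoculum was a 1:50 dilution in MHB of a 0.5 McFarland saline suspension; incubated 18 h at 37 °C. Each FIC = concentration in the no-growth well divided by the MIC alone; FIC index = sum of both FICs. ≤0.5 synergy, 0.5–4 no interaction, ≥4 antagonism.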

The subject of assay [9] is Pseudomonas aeruginosa. Nature of the assay: Potentiation of minocycline-induced antibacterial activity against multidrug/extremely drug-resistant/colistin-susceptible Pseudomonas aeruginosa isolate P262-101856 infected in Galleria mellonella assessed as mortality at 12.5 to 37.5 mg/kg after 24 hrs relative to control. In a few lines: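 Galleria mellonella larvae (~250 mg, used within 7 days), 15 per group, injected with 10 µL XDR P. aeruginosa P262 suspension (1.0×10^3 CFU/mL in PBS). At 2 h, a single 10 µL injection of combination at 12.5 + 12.5, 25 + 25 or 37.5 + 37.5 mg/kg; PBS vehicle control. Kept at 37 °C and survival scored over 24 h.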

Assay [10] relates to Pseudomonas aeruginosa. The assay is described as follows: Potentiation of rifampicin-induced antibacterial activity against multidrug/extremely drug-resistant/colistin-susceptible Pseudomonas aeruginosa isolate P262-101856 assessed as fold reduction in rifampicin MIC at 4 ug/ml after 18 hrs by checkerboard assay relative to control. The method in brief:
as §3

In assay [11] the test system is Pseudomonas aeruginosa. The assay is described as follows: Antibacterial activity against multidrug/extremely drug-resistant/colistin-susceptible Pseudomonas aeruginosa isolate P259-96918 after 18 hrs by microtiter dilution assay. Particulars: isolate P259-96918, 18 h. In a few lines:
(§5)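 Broth microdilution following CLSI guidelines. An overnight culture was adjusted to 0.5 McFarland in saline, then diluted 1:50 in Mueller-Hinton broth. This inoculum was added in equal volume to 2-fold serial dilutions of agent in MHB and incubated 18 h at 37 °C. MIC was the lowest concentration with no visible growth.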

Assay [12] deals with Pseudomonas aeruginosa. Nature of the assay: Synergistic antibacterial activity against Pseudomonas aeruginosa PAO1 after 18 hrs in presence of novobiocin by checkerboard assay. The note with it: PAO1, 18 h. The method in brief:
as §4

The subject of assay [13] is Pseudomonas aeruginosa. The assay is described as follows: Antibacterial activity against multidrug/extremely drug-resistant/colistin-susceptible Pseudomonas aeruginosa isolate P264-104354 after 18 hrs by microtiter dilution assay. The note with it: isolate P264-104354, 18 h. The method in brief:
as §5

Assay [14] relates to Pseudomonas aeruginosa. The assay is described as follows: Potentiation of rifampicin-induced antibacterial activity against multidrug/extremely drug-resistant/colistin-susceptible Pseudomonas aeruginosa isolate P264-104354 at 4 ug/ml after 18 hrs by checkerboard assay. In a few lines:
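Checkerboard broth microdilution in MHB: antibiotic serially diluted along one axis, adjuvant along the other (10 × 7 matrix). Inoculum from 0.5 McFarland saline suspension diluted 1:50 in MHB; 18 h at 37 °C. MIC taken as lowest concentration with no growth. FIC per agent = combination MIC/MIC alone; FIC index = sum (≤0.5 synergy).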

For assay [15], the system named is Acinetobacter baumannii. The assay is described as follows: Synergistic antibacterial activity against multidrug-resistant Acinetobacter baumannii AB031 after 18 hrs in presence of minocycline by checkerboard assay. Particulars: AB031, 18 h. The method in brief: (§6)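 Checkerboard in MHB with a 10 × 7 matrix: antibiotic serially diluted along one axis, adjuvant along the other. Inoculum was a 1:50 dilution of a 0.5 McFarland suspension, incubated 18 h at 37 °C and read on a plate reader. Each FIC is the concentration in a no-growth well divided by the MIC alone; FIC index is their sum, with ≤0.5 taken as synergy.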

The test system of assay [16] is Pseudomonas aeruginosa. Nature of the assay: Antibacterial activity against gentamicin/tobramycin-resistant Pseudomonas aeruginosa isolate CANWARD-2011 96846 after 18 hrs by microtiter dilution assay. Particulars: isolate CANWARD-2011 96846, 18 h. The method in brief: as §5
In assay [17] the test system is Acinetobacter baumannii. Nature of the assay: Antibacterial activity against multidrug-resistant Acinetobacter baumannii AB031 after 18 hrs by microtiter dilution assay. The note with it: AB031, 18 h. The method in brief: as §5
The subject of assay [18] is Pseudomonas aeruginosa. The assay is described as follows: Potentiation of rifampicin-induced antibacterial activity against multidrug/extremely drug-resistant/colistin-susceptible Pseudomonas aeruginosa isolate 101885 at 4 ug/ml after 18 hrs by checkerboard assay. In a few lines:
as §1

The test system of assay [19] is Enterobacter cloacae. The assay is described as follows: Synergistic antibacterial activity against multidrug-resistant Enterobacter cloacae 117029 after 18 hrs in presence of rifampicin by checkerboard assay. Particulars: Enterobacter cloacae, 117029, 18 h. In a few lines: as §6

With `Cl.Cl.Cl.Cl.Cl.Cl.Cl.NCCCC[C@H](N)C(=O)N(CCCCCCCCCCCCO[C@@H]1[C@@H](O[C@H]2O[C@H](CO)[C@@H](O)[C@H](N)[C@H]2O)[C@H](N)C[C@H](N)[C@H]1O[C@H]1O[C@H](CN)[C@@H](O)C[C@H]1N)Cc1c2ccccc2c(Cl)c2ccccc12`, the “fractional inhibitory concentration index (FICI)” value came to 0.094 in [1], 0.079 in [2], 0.094 in assay [14] and 0.094 in [18]. Further, the minimum inhibitory concentration (MIC) in [3] is 16 µg/mL; in [7], 32 µg/mL; in assay [8], 4 µg/mL; in [11] it was 64 µg/mL; in assay [12], 2 µg/mL; in assay [13], 32 µg/mL. Moreover, the MIC in assay [15] is 2 µg/mL; in assay [16], 32 µg/mL; in assay [17] it was 16 to 32 µg/mL; in [19] it was 4 µg/mL. Moreover, the “fold change (FC)” value in assay [4] was 256; in [10], 64. Further, in [5], the outcome was Active. In addition, the Activity result in [6] is “Dose-dependent effect”. In addition, the mortality in assay [9] is listed as 100%.

The record behind these values is ChEMBL document CHEMBL4014308, “Amphiphilic Tobramycin-Lysine Conjugates Sensitize Multidrug Resistant Gram-Negative Bacteria to Rifampicin and Minocycline” (J Med Chem, 2017).
